target: T1, UniProt Q3U0P3; settings: stereoisomer not certain
T1 sequence (whole entry): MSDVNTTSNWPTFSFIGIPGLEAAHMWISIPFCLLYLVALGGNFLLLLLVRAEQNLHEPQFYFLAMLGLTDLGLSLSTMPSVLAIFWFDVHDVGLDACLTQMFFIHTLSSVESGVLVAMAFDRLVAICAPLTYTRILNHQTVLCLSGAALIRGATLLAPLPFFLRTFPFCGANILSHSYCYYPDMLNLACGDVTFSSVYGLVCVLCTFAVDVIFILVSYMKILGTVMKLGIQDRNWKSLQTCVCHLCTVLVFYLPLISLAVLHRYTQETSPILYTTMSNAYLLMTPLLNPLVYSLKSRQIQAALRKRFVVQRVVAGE
How it was run: (§1)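 Values were gathered from published papers (main text and supplementary material), with extra details requested from the original authors when needed, and checked for typos and inconsistencies. Each receptor–molecule pair is called responsive (active) if the original authors judged the measured signal statistically different from baseline, and non-responsive (inactive) otherwise. Assay methods varied by source, often transient mammalian cell-line luciferase assays. Recorded details include cell line, G-protein, co-transfected protein and tags.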

Row | SMILES | odorant receptor agonist call
1 | CCC(=O)O | inactive
2 | CC(=O)OCC=C(C)C | inactive
3 | O=C1Cc2ccccc2O1 | inactive
4 | O=C1CCOc2ccccc21 | inactive
5 | CCCCCCCCO | inactive
6 | CCCCCCCCCCO | inactive
7 | CCCCCCCCC(=O)O | inactive
8 | CCCO | inactive
9 | O=C(OCc1ccccc1)c1ccccc1O | inactive
10 | C=C(C)C1CCC(C)C(=O)C1 (stereo not given) | inactive
11 | CCCCCCO | inactive
12 | CC(C)=CCCC(C)CCO (stereo not given) | inactive

target: T2, UniProt Q7TQU8; settings: stereoisomer not certain
T2 sequence (whole entry): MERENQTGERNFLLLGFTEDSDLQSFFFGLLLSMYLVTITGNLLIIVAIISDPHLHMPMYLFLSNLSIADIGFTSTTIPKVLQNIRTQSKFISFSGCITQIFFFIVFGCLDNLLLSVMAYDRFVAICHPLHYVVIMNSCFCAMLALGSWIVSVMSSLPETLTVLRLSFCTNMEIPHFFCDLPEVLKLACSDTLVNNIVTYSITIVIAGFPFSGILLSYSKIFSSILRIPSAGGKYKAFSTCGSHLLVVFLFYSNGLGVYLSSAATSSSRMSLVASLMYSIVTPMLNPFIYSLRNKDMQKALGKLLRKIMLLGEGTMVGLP
How it was run: as §1

Row | SMILES | odorant receptor agonist call
13 | CCC(=O)O | inactive
14 | CC(=O)OCC=C(C)C | inactive
15 | O=C1Cc2ccccc2O1 | inactive
16 | O=C1CCOc2ccccc21 | inactive
17 | CCCCCCCCO | inactive
18 | CCCCCCCCCCO | inactive
19 | CCCCCCCCC(=O)O | inactive
20 | CCCO | inactive
21 | O=C(OCc1ccccc1)c1ccccc1O | inactive
22 | C=C(C)C1CCC(C)C(=O)C1 (stereo not given) | inactive
23 | CCCCCCO | inactive
24 | CC(C)=CCCC(C)CCO (stereo not given) | inactive

target: T3, UniProt Q7TQV4; settings: stereoisomer not certain
T3 sequence (whole entry): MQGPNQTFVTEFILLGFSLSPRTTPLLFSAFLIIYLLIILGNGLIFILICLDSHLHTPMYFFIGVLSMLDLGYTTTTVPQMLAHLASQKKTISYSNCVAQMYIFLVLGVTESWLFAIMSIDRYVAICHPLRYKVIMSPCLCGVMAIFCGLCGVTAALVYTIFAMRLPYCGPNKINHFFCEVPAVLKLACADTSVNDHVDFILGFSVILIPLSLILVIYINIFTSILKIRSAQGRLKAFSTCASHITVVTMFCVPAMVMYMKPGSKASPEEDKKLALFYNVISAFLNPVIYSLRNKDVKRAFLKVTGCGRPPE
How it was run: as §1

Row | SMILES | odorant receptor agonist call
25 | CCC(=O)O | inactive
26 | CC(=O)OCC=C(C)C | active
27 | O=C1Cc2ccccc2O1 | active
28 | O=C1CCOc2ccccc21 | inactive
29 | CCCCCCCCO | inactive
30 | CCCCCCCC(=O)[O-].[H+] | inactive
31 | CCCCCCCCCCO | inactive
32 | CCCCCCC(=O)[O-].[H+] | inactive
33 | CCCCCO | inactive
34 | CCC(C(=O)O)c1ccccc1 (stereo not given) | inactive
35 | CCCCCCCCC(=O)O | inactive
36 | CCCC(C)=O | inactive
37 | C=C(C)C1CCC(C)C(=O)C1 (stereo not given) | inactive
38 | CCCCCCO | inactive
39 | CC(C)=CCCC(C)CCO (stereo not given) | inactive
40 | CCCCOC(=O)C(C)OC(=O)CCC (stereo not given) | inactive
